According to ChEMBL document CHEMBL4831480, “Identification of First-in-Class Inhibitors of Kallikrein-Related Peptidase 6 That Promote Oligodendrocyte Differentiation” (J Med Chem, 2021):

These compounds were tested against T1, Kallikrein-6 (Homo sapiens, UniProt Q92876) (assay: Inhibition of KLK6 (unknown origin) assessed as release of AMC fluorescent product using Boc-QAR-AMC as substrate incubated for 30 mins by microplate reader).

| Compound | IC50 |
| --- | --- |
| Cl.NCc1ccc(NC(=O)c2cc3ccccc3[nH]2)cc1 | Not Active |
| Cl.NCc1ccc(NC(=O)c2c(O)ccc3ccccc23)cc1 | Not Active |
| Cl.O=C(NC1CCNCC1)c1ccc2ccccc2c1O | Not Active |
| NCc1ccc(NC(=O)c2c[nH]c3ccccc3c2=O)cc1 | Not Active |

Now from value to compound:

| IC50 | Compound |
| --- | --- |
| Not Active | Cl.NCc1ccc(NC(=O)c2ccc(F)cc2O)cc1 |
| Not Active | CC(C)(C)c1ccc(O)c(CNc2ccc(CN)cc2)c1.Cl |

These compounds were tested against T1, Kallikrein-6 (assay: Inhibition of KLK6 (unknown origin) assessed as release of AMC fluorescent product using Boc-QAR-AMC as substrate at 10 uM incubated for 30 mins by microplate reader).
How it was run: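 KLK6 (activated with lysylendopeptidase) at 2 nM was preincubated 15 min at 37 °C with compound (10 μM screen, or a range within 0.1–100 μM) or DMSO <2%. Reaction started with Boc-QAR-AMC 100 μM in 50 mM Tris, 1 M citrate, 0.05% Brij-35, pH 7.4. AMC read at ex 360/em 460 nm for 30 min. % inhibition taken from initial rates versus DMSO; IC50 from curve fit; ≥3 independent experiments in duplicate.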

| Compound | inhibition [%] |
| --- | --- |
| Cc1cccc(O)c1C(=O)Nc1ccc(CN)cc1 | 7.27 |
| NCc1ccc(NC(=O)c2cc(Br)ccc2O)cc1 | 30 |
| NCc1ccc(NC(=O)c2ccc3ccccc3c2)cc1 | 19.8 |
| Cc1cccc(C(=O)Nc2ccc(CN)cc2)c1O | 20 |
| NCc1ccc(NC(=O)c2ncccc2O)cc1 | 8.86 |
| NCc1ccc(NC(=O)c2ccc(C(F)(F)F)cc2O)cc1 | 47 |

Further lines, results first:

| inhibition [%] | Compound |
| --- | --- |
| 26.5 | Cc1ccc(O)c(C(=O)Nc2ccc(CN)cc2)c1 |
| 21.8 | COc1ccc(O)c(C(=O)Nc2ccc(CN)cc2)c1 |
| 14.8 | NCc1ccc(NC(=O)c2ccccc2O)cc1 |
